This is an account of results in PMC4704638 (Brazilian Journal of Microbiology, 2015).

The test system of this assay is Streptomyces canarius L-glutaminase. As to the kind of experiment: ammonia release, Lineweaver-Burk plot. The assay is classed as biochemical. The following applies: read-out: Km (mmol ^-1); 10-100 mM substrate. An outline of the steps:
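Purified enzyme (ammonium sulphate 50-80% cut, dialysis, DEAE-cellulose; 132.2 U/mg protein) in potassium phosphate buffer pH 8 with L-glutamine, L-asparagine or L-aspartic acid, each separately at 10-100 mM, under standard assay conditions. Deaminating activity read as liberated NH3, expressed as µmol per min per mg protein. Km and Vmax from Lineweaver-Burk fit of 1/S versus 1/activity.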
For `NC(=O)C[C@H](N)C(=O)O` [L-asparagine], the Km (as a rule, the substrate concentration at which the rate is half of its maximum) came to 137 µM.
The figure for `N[C@@H](CC(=O)O)C(=O)O` [L-aspartic acid] is 5380 µM.
In the case of `NC(=O)CC[C@H](N)C(=O)O` [L-glutamine] it was 129 µM.
